Activity calls are given as the source filed them. No cut-off for these calls is given here.
Legend:
[1] = molecular target: Beta-galactosidase (Escherichia coli) (UniProt Q8VNN2); experiment: Inhibition of Escherichia coli beta-galactosidase assessed as formation of o-nitrophenol at 0.4 to 1.2 mM after 10 mins by visible absorption spectroscopy
Method in brief: (§1)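 E. coli β-galactosidase (0.3 U) was incubated with o-nitrophenyl β-D-galactopyranoside (0.2–5.0 mM) in 100 mM sodium phosphate, pH 7.3, containing 1.2 mM MgCl₂ and 100 mM 2-mercaptoethanol, with or without inhibitor, for 10 min at 37 °C. The reaction was quenched with 0.2 M sodium borate, pH 10.0, and released o-nitrophenol was read at 410 nm.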

Beta-galactosidase = Beta-galactosidase (Escherichia coli, UniProt Q8VNN2); experiment: Inhibition of Escherichia coli beta-galactosidase by Lineweaver-Burke plot analysis
Beta-galactosidase, sequence (Q8VNN2 whole entry): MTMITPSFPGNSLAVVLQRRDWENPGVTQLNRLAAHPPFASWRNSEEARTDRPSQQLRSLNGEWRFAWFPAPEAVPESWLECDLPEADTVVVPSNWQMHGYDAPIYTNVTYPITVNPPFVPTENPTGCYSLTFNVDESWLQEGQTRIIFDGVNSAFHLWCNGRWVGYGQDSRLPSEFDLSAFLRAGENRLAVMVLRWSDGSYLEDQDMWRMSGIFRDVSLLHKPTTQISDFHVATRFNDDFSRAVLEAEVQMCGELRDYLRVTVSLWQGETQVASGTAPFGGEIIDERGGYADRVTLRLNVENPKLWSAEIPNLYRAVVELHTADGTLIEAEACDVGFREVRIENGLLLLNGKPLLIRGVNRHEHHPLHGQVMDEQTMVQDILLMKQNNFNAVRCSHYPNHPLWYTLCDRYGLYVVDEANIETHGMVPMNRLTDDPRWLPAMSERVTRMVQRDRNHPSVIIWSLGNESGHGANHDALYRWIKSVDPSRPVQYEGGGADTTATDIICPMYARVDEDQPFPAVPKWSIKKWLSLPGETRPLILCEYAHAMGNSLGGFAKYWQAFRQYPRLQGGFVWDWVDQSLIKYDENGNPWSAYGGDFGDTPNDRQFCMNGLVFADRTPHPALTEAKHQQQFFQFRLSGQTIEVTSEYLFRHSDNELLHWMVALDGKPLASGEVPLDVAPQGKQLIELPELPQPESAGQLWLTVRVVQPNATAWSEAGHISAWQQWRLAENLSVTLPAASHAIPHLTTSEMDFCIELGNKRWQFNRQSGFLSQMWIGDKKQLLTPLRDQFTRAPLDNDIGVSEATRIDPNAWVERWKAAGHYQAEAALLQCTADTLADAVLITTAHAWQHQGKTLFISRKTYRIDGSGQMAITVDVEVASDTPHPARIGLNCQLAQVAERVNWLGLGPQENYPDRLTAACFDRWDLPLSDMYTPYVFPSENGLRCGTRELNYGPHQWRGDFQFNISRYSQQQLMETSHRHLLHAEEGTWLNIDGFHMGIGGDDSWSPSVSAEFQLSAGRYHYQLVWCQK
Method in brief: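 Kinetics of E. coli β-galactosidase with o-nitrophenyl β-D-galactopyranoside (0.2–5.0 mM) in 100 mM sodium phosphate, pH 7.3, with 1.2 mM MgCl₂ and 100 mM 2-mercaptoethanol, 10 min at 37 °C, borate quench, absorbance at 410 nm. Inhibitor was tested at 0, 0.40, 0.80 and 1.20 mM, and data were analysed by Lineweaver–Burk double-reciprocal plot.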

[2] = molecular target: Beta-galactosidase (Escherichia coli) (UniProt Q8VNN2); experiment: Inhibition of Escherichia coli beta-galactosidase assessed as formation of o-nitrophenol at 0.01 to 0.05 mM after 10 mins by visible absorption spectroscopy; method in brief: as §1
[3] = molecular target: Beta-galactosidase (Escherichia coli) (UniProt Q8VNN2); experiment: Inhibition of Escherichia coli beta-galactosidase assessed as formation of o-nitrophenol at 0.6 to 4 mM after 10 mins by visible absorption spectroscopy
Prunus dulcis = experiment: Inhibition of almond beta-glucosidase at 4 to 6 mM after 15 mins by visible absorption spectroscopy
Method in brief: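 Almond β-glucosidase (2.0 mU) was incubated with p-nitrophenyl β-D-glucopyranoside (0.5–10.0 mM) in 50 mM sodium acetate, pH 5.6, with or without inhibitor (4.0–6.0 mM) for 15 min at 37 °C. The reaction was stopped with sodium borate, pH 10.0, and absorbance was read at 400 nm.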

[4] = molecular target: T1, Exo-1,4-beta-xylosidase xlnD (Aspergillus niger) (UniProt O00089); experiment: Inhibition of Aspergillus niger beta-xylosidase at 10 mM after 15 mins by visible absorption spectroscopy
T1 sequence (whole entry): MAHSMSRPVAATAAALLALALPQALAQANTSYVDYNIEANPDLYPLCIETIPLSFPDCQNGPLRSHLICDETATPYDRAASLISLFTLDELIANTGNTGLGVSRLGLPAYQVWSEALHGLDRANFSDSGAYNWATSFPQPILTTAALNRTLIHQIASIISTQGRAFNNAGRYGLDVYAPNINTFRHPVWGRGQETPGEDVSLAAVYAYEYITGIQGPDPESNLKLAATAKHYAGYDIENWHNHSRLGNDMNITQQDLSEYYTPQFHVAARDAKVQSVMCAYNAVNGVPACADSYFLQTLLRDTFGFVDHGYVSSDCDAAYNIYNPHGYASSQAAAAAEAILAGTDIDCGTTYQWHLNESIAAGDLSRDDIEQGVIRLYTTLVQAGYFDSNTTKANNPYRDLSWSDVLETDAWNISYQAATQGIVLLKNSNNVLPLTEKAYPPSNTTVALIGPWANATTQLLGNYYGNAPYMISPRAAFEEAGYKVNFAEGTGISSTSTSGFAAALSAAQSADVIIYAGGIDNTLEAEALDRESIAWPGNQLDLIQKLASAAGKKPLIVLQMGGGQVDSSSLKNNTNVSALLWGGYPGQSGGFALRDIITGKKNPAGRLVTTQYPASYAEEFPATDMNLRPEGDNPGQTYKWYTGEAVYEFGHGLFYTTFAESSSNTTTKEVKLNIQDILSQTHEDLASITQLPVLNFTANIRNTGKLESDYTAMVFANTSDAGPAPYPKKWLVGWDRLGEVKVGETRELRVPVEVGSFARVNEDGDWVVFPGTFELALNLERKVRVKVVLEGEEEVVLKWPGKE
Method in brief: (§2)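 A. niger β-xylosidase (0.04 U) was incubated with p-nitrophenyl β-D-xylopyranoside (0.5–10.0 mM) in 50 mM sodium acetate, pH 5.0, with or without inhibitor (2.0–10.0 or 5.0–15.0 mM) for 15 min at 25 °C. The reaction was stopped with 0.2 M sodium borate, pH 10.0, and absorbance was read at 400 nm.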

[5] = molecular target: T1, Exo-1,4-beta-xylosidase xlnD (Aspergillus niger); experiment: Inhibition of Aspergillus niger beta-xylosidase at 15 mM after 15 mins by visible absorption spectroscopy; method in brief: as §2

Beta-galactosidase (Escherichia coli), sequence (Q8VNN2 whole entry, looked up): as the sequence (Q8VNN2 whole entry) above

Activity [1] | Ki (Beta-galactosidase) [µM] | Activity [2] | inhibition [3] | inhibition (Prunus dulcis) | inhibition [4] | inhibition [5] | Structure (SMILES)
Active | 800 |  |  |  |  |  | OC[C@H]1O[C@@H](S[C@@H]2CO[C@@H](OCc3ccccc3)[C@H](O)C2)[C@H](O)[C@@H](O)[C@H]1O
 | 32 | Active |  |  |  |  | OC[C@H]1O[C@@H](S[C@@H]2CO[C@@H](OCc3ccccc3)[C@@H](O)C2)[C@H](O)[C@@H](O)[C@H]1O
 | 120 |  | inactive | inactive | inactive |  | CC(C)O[C@H]1O[C@H](CO)[C@H](S[C@@H]2OC[C@@H](O)[C@H](O)[C@H]2O)C[C@@H]1O
 | 160 |  | inactive | inactive |  | inactive | CC(C)O[C@H]1O[C@H](CO)[C@H](S[C@@H]2OC[C@@H](O)[C@H](O)[C@H]2O)C[C@H]1O
